“And” between values parts separate entries of the source, which are not always exact repeats. Equal entries are not always repeated.
Columns and labels:
Encephalitozoon cuniculi [1] = assay: Activity of Encephalitozoon cuniculi polyamine oxidase assessed as hydrogen peroxide release by spectrophotometry
Method in brief: (§1)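 Crude enzyme came from mature E. cuniculi spores collected from culture overlay. Spores were washed in PBS pH 6.8, given 1% SDS for 5 min, glass-bead disrupted to >80% breakage, and clarified at 2,200 × g. The 1 ml assay at 37°C held 0.1 M glycine pH 7.0, 10 U horseradish peroxidase, 5 mM ABTS and 22–220 μg protein. Substrate started the reaction. A420 was followed 15 or 30 min; initial linear rate minus no-substrate control.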

Encephalitozoon cuniculi [2] = assay: Activity of Encephalitozoon cuniculi polyamine oxidase assessed as hydrogen peroxide release by spectrophotometry in presence of 1,15-bis{N-[O-phenyl)benzylamino}-4,12-diazapentadecane
Method in brief: (§2)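 Crude spore extract (SDS-washed spores, glass-bead disrupted, clarified at 2,200 × g) in 0.1 M glycine, pH 7.0, with horseradish peroxidase and ABTS. Runs used N1-acetylspermine at 100–2,000 μM, alone or with the analog fixed at 5, 50 or 100 μM; the analog alone was run at 1–25 μM. Reactions were started with 67 μg extract, and A420 was read for 15 min. Kinetic constants came from Hanes-Woolf plots ([S]/V vs [S]).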

Encephalitozoon cuniculi [3] = assay: Activity of Encephalitozoon cuniculi polyamine oxidase assessed as hydrogen peroxide release per mg protein by spectrophotometry
Method in brief: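 Enzyme was a clarified glass-bead homogenate of SDS-washed mature spores (>80% breakage). Reactions at 37°C held 0.1 M glycine, pH 7.0, 10 U HRP, 5 mM ABTS and 22–220 μg protein, and were started with substrate (1 mM N1-acetylspermine or another, e.g. 0.1 mM). Peroxide was followed as ABTS oxidation at 420 nm (ε 3.6 × 10⁴ M⁻¹ cm⁻¹) for 15 or 30 min. Values are the initial linear rate minus a no-substrate control.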

Encephalitozoon cuniculi [4] = assay: Activity of Encephalitozoon cuniculi polyamine oxidase assessed as hydrogen peroxide release per mg protein by spectrophotometry relative to 0.1 mM N'-acetylspermine; method in brief: as §1
Encephalitozoon cuniculi [5] = assay: Activity of Encephalitozoon cuniculi polyamine oxidase assessed as hydrogen peroxide release per mg protein by spectrophotometry relative to 1 mM N'-acetylspermine; method in brief: as §1
[6] = Inhibition of Encephalitozoon cuniculi polyamine oxidase assessed as hydrogen peroxide release using N'-acetylspermine substrate by spectrophotometry; method in brief: as §2

Km (Encephalitozoon cuniculi [2])	Vmax (Encephalitozoon cuniculi [2])	Activity (Encephalitozoon cuniculi [3])	Structure (SMILES)	Km (Encephalitozoon cuniculi [1])	Vmax (Encephalitozoon cuniculi [1])	fold change (FC) (Encephalitozoon cuniculi [4])	fold change (FC) (Encephalitozoon cuniculi [5])	Ki [6]
15 µM	17.5 µM/min	–	CC(=O)NCCCNCCCCNCCCN	30 µM	10 µM/min	–	–	–
–	–	1370 nmol/min and 690 nmol/min	c1ccc(CNCCCNCCCCCCCNCCCNCc2ccccc2)cc1	–	–	0.98	0.89	–
–	–	–	c1ccc(-c2ccccc2CNCCCNCCCCCCCNCCCNCc2ccccc2-c2ccccc2)cc1	2 µM	7.6 µM/min	0.8	0.31	40 µM

— ChEMBL document CHEMBL1649171, “Metabolism of an alkyl polyamine analog by a polyamine oxidase from the microsporidian Encephalitozoon cuniculi” (Antimicrob Agents Chemother, 2009)
